Laboratory results from ChEMBL document CHEMBL1123853, “A novel class of cardiotonics. Synthesis and pharmacological properties of [4-(substituted-amino)phenyl]pyridazinones and related derivatives” (1987).

Experiments:
Canis familiaris [1] = species on record: Canis familiaris; assay: Positive inotropic in the isolated papillary muscle of the dog.; assay type: functional, Canis lupus familiaris
Outline: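 Right ventricular anterior papillary muscle with septum, from mongrel dogs (7–12 kg, pentobarbital 30 mg/kg iv). It was perfused at about 100 mmHg via the septal artery with blood from a heparinized donor dog and paced at 120/min (1 ms pulses, about 1.5× threshold). Isometric tension was recorded. Saline solutions were injected intra-arterially, with amrinone as reference. ED15 (15% rise in developed tension) was taken from log dose-response curves. Results are mean ± SEM (n = 7) or mean ± range (n = 2).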

Canis familiaris [2] = assay: Inotropic activity determined by evaluating the % change in Heart Rate (HR) at a dose of 100 ug/kg administered intravenously […]; assay type: functional, Canis lupus familiaris
Outline: (§1)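 Mongrel dogs of either sex, 7–15 kg, anesthetized with sodium pentobarbital (30 mg/kg iv), open-chest, intubated and ventilated on room air. Compounds given intravenously. A femoral artery catheter with pressure transducer recorded SBP and DBP. dP/dtmax, right ventricular contractile force, cardiac output and heart rate were also recorded, as % change at each iv dose.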

Canis familiaris [3] = assay: Inotropic activity determined by evaluating the % change in Diastolic Blood Pressure (DBP) at a dose of 100 ug/kg administered intravenously […]; assay type: functional, Canis lupus familiaris; outline: as §1
Canis familiaris [4] = assay: Inotropic activity determined by evaluating the % change in Heart Rate (HR) at a dose of 300 ug/kg administered intravenously […]; assay type: functional, Canis lupus familiaris, Muscle tissue; outline: as §1
Canis familiaris [5] = assay: Inotropic activity determined by evaluating the maximum rate of rise in left ventricular pressure at a dose of 100 ug/kg administered intravenously […]; assay type: functional, Canis lupus familiaris, Muscle tissue; outline: as §1
Canis familiaris [6] = assay: Inotropic activity determined by evaluating the % change in contractile force (CF) of right ventricle at a dose of 300 ug/kg administered intravenously […]; assay type: functional, Canis lupus familiaris, Heart right ventricle; outline: as §1
Canis familiaris [7] = assay: Inotropic activity determined by evaluating the % change in Systolic Blood Pressure (SBP) at a dose of 300 ug/kg administered intravenously […]; assay type: functional, Canis lupus familiaris, Muscle tissue; outline: as §1
Canis familiaris [8] = assay: Inotropic activity determined by evaluating the % change in Systolic Blood Pressure (SBP) at a dose of 100 ug/kg administered intravenously […]; assay type: functional, Canis lupus familiaris, Muscle tissue; outline: as §1
Canis familiaris [9] = assay: Inotropic activity determined by evaluating the % change in Diastolic Blood Pressure (DBP) at a dose of 300 ug/kg administered intravenously […]; assay type: functional, Canis lupus familiaris; outline: as §1
Canis familiaris [10] = assay: Inotropic activity determined by evaluating the % change in Cardiac out put (CO)at a dose of 100 ug/kg administered intravenously […]; assay type: functional, Canis lupus familiaris; outline: as §1
Canis familiaris [11] = species on record: Canis familiaris; assay: Positive inotropic activity determined in the […](that produced 30% increase in dose- response curves [dP/dt(max)]); assay type: functional; conditions: Canis lupus familiaris
Outline: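 In the anesthetized open-chest dog (mongrel, 7–15 kg, pentobarbital 30 mg/kg iv, ventilated on room air), compounds were given intravenously and LV dP/dtmax was recorded. The dose giving a 30% rise in dP/dtmax was read from the dose-response curves. Results are mean ± SEM (n = 3) or mean ± range (n = 2).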

Canis familiaris [12] = assay: Inotropic activity determined by evaluating the % change in contractile force (CF) of right ventricle at a dose of 100 ug/kg administered intravenously […]; assay type: functional, Canis lupus familiaris, Heart right ventricle; outline: as §1
Canis familiaris [13] = assay: Inotropic activity determined by evaluating the maximum rate of rise in left ventricular pressure at a dose of 300 ug/kg administered intravenously […]; assay type: functional, Canis lupus familiaris, Muscle tissue; outline: as §1
Canis familiaris [14] = assay: Inotropic activity determined by evaluating the % change in Cardiac out put (CO)at a dose of 300 ug/kg administered intravenously […]; assay type: functional, Canis lupus familiaris; outline: as §1
Canis familiaris [15] = assay: Inotropic activity determined by evaluating the % change in Diastolic Blood Pressure (DBP) at a dose of 30 ug/kg administered intravenously […]; assay type: functional, Canis lupus familiaris; outline: as §1
Canis familiaris [16] = assay: Inotropic activity determined by evaluating the % change in Systolic Blood Pressure (SBP) at a dose of 30 ug/kg administered intravenously […]; assay type: functional, Canis lupus familiaris, Muscle tissue; outline: as §1
Canis familiaris [17] = assay: Inotropic activity determined by evaluating the % change in Heart Rate (HR) at a dose of 30 ug/kg administered intravenously […]; assay type: functional, Canis lupus familiaris; outline: as §1
Canis familiaris [18] = assay: Inotropic activity determined by evaluating the maximum rate of rise in left ventricular pressure at a dose of 30 ug/kg administered intravenously […]; assay type: functional, Canis lupus familiaris, Muscle tissue; outline: as §1
Canis familiaris [19] = assay: Inotropic activity determined by evaluating the % change in Cardiac out put (CO)at a dose of 30 ug/kg administered intravenously […]; assay type: functional, Canis lupus familiaris; outline: as §1
Canis familiaris [20] = assay: Inotropic activity determined by evaluating the % change in contractile force (CF) of right ventricle at a dose of 30 ug/kg administered intravenously […]; assay type: functional, Canis lupus familiaris, Heart right ventricle; outline: as §1
Canis familiaris [21] = assay: Inotropic activity determined by evaluating the % change in Cardiac out put (CO)at a dose of 10 ug/kg administered intravenously […]; assay type: functional, Canis lupus familiaris; outline: as §1
Canis familiaris [22] = assay: Inotropic activity determined by evaluating the maximum rate of rise in left ventricular pressure at a dose of 10 ug/kg administered intravenously […]; assay type: functional, Canis lupus familiaris, Muscle tissue; outline: as §1
Canis familiaris [23] = assay: Inotropic activity determined by evaluating the % change in Diastolic Blood Pressure (DBP) at a dose of 10 ug/kg administered intravenously […]; assay type: functional, Canis lupus familiaris; outline: as §1
Canis familiaris [24] = assay: Inotropic activity determined by evaluating the % change in Heart Rate (HR) at a dose of 10 ug/kg administered intravenously […]; assay type: functional, Canis lupus familiaris; outline: as §1
Canis familiaris [25] = assay: Inotropic activity determined by evaluating the % change in contractile force (CF) of right ventricle at a dose of 10 ug/kg administered intravenously […]; assay type: functional, Canis lupus familiaris, Heart right ventricle; outline: as §1
Canis familiaris [26] = assay: Inotropic activity determined by evaluating the % change in Systolic Blood Pressure (SBP) at a dose of 10 ug/kg administered intravenously […]; assay type: functional, Canis lupus familiaris; outline: as §1

Compound | ED15 (Canis familiaris [1]) [µg] | Change of HR (Canis familiaris [2]) [%] | Change of DBP (Canis familiaris [3]) [%] | dP/dt (Canis familiaris [5]) [%] | Change of SBP (Canis familiaris [8]) [%] | Change of CO (Canis familiaris [10]) [%] | ED30 (Canis familiaris [11]) [mg/kg] | Change of CF (Canis familiaris [12]) [%] | Change of DBP (Canis familiaris [15]) [%] | Change of SBP (Canis familiaris [16]) [%] | Change of HR (Canis familiaris [17]) [%] | dP/dt (Canis familiaris [18]) [%] | Change of CO (Canis familiaris [19]) [%] | Change of CF (Canis familiaris [20]) [%] | also measured
Cl.O=C1CCC(c2ccc(Nc3ccnc4ccccc34)cc2)=NN1 | >300 | – | – | – | – | – | – | – | – | – | – | – | – | – | –
CCC1CC(=O)NN=C1c1ccc(Nc2ccncc2)cc1.Cl (stereo unspecified) | 23 | 12 | -15.1 | 20.4 | -8.8 | 15.2 | 0.256 | 23.7 | – | – | – | – | – | – | Change of HR (Canis familiaris [4]): 22.5%; Change of CF (Canis familiaris [6]): 35.7%; Change of SBP (Canis familiaris [7]): -11.1%; Change of DBP (Canis familiaris [9]): -18.3%; dP/dt (Canis familiaris [13]): 34.8%; Change of CO (Canis familiaris [14]): 19.2%
CC1CC(=O)NN=C1c1ccc(N(C)c2ccncc2)cc1.Cl (stereo unspecified) | 18.5 | 22.8 | -13.9 | 27.5 | -5.5 | 13.3 | > 0.1 | 41.2 | -3.2 | -0.6 | 2.6 | 11 | 8.9 | 13 | –
Cl.Oc1ccc(-c2ccc(Nc3ccncc3)cc2)nn1 | 50 | 4.2 | -27.6 | 57.1 | -22.3 | 7.7 | 0.022 | 33.7 | -20 | -11.9 | 2.4 | 39.6 | 5.4 | 19.9 | Change of CO (Canis familiaris [21]): 1.6%; dP/dt (Canis familiaris [22]): 20.2%; Change of DBP (Canis familiaris [23]): -7.5%; Change of HR (Canis familiaris [24]): 1.3%; Change of CF (Canis familiaris [25]): 11%; Change of SBP (Canis familiaris [26]): -3.6%
CN(c1ccc(C2=NNC(=O)CC2)cc1)c1ccccn1.Cl | 5.6 | 9.5 | -17.8 | 32.5 | -10.5 | 18.7 | > 0.1 | 37.7 | -9.6 | -6.3 | 4.5 | 14.3 | 13.2 | 16.5 | –
Cl.O=C1CCC(c2ccc(Nc3ccccn3)cc2)=NN1 | 17.5 | 16.7 | -25.5 | 37.8 | -27.2 | 22.1 | 0.106 | 40.5 | -15.6 | -13.7 | 6.7 | 16.1 | 13.9 | 22 | –
Cl.O=C1CCC(c2ccc(Nc3ncccn3)cc2)=NN1 | 165 | – | – | – | – | – | – | – | – | – | – | – | – | – | –
CN(c1ccncc1)c1ccc(C2=NNC(=O)CC2)cc1.Cl | 38 | 1.4 | -4 | 13.6 | -2.1 | 5.9 | > 0.3 | 11 | – | – | – | – | – | – | Change of HR (Canis familiaris [4]): 2.7%; Change of CF (Canis familiaris [6]): 20%; Change of SBP (Canis familiaris [7]): -5.8%; Change of DBP (Canis familiaris [9]): -10.3%; dP/dt (Canis familiaris [13]): 17.8%; Change of CO (Canis familiaris [14]): 8.7%
O=C1CCC(c2ccc(-n3ccnc3)cc2)=NN1 [IMAZODAN] | – | 16.1 | -28.3 | 49.3 | -16.9 | 35.5 | 0.046 | 83.8 | -16.5 | -9.6 | 8.1 | 22.3 | 26.3 | 42.2 | Change of CO (Canis familiaris [21]): 11.2%; dP/dt (Canis familiaris [22]): 10.3%; Change of DBP (Canis familiaris [23]): -8.1%; Change of HR (Canis familiaris [24]): 3.6%; Change of CF (Canis familiaris [25]): 13.8%; Change of SBP (Canis familiaris [26]): -4.8%
